The test system of one data set is HepG2. As to the kind of experiment: Antiproliferative activity against human HepG2 cells by MTT assay. It is filed as functional, cell-based. A digest of the protocol:
(§1)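 MTT assay. Cells were grown in DMEM/RPMI 1640 with 10% FBS, penicillin and streptomycin at 37 °C under 5% CO2. After a PBS wash, cells got 0.5 mg/mL MTT for 3 h at 37 °C. Formazan was dissolved in DMSO and absorbance read at 570 nm. Inhibition was expressed as a percentage and IC50 calculated. Means ± SD come from three separate experiments.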
Background: Formazan colour is commonly taken as a measure of viable cells.

The subject of data set [1] is HT-29. As to the kind of experiment: Antiproliferative activity against human HT-29 cells by MTT assay. It is filed as functional, cell-based. A digest of the protocol: as §1
The subject of data set [2] is HT-29. As to the kind of experiment: Induction of autophagy in human HT-29 cells assessed as increase in Beclin-1 protein level at 2.5 uM incubated for 72 hrs by Western blot analysis. It counts as functional, cell-based. In a few lines:
(§2)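 HT29 cells (1.5×10^5/mL) were treated for 72 h and lysed. Lysate (0.05 mg/lane) was run on 12% SDS-PAGE and transferred to nitrocellulose. After blocking in 5% non-fat milk, blots were probed for Bax, Bcl-2, cleaved caspase-3, cleaved PARP, LC3, p62 and beclin-1. Levels were normalised to β-actin, and means ± SD taken from three independent assays.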
(Immunoblotting shows a protein as a band on a membrane.)

The nature of data set [3]: Cytotoxicity against human CCD-841 cells by MTT assay. It is filed as cell-based. In a few lines:
as §1

Data set [4] concerns HT-29. As to the kind of experiment: Induction of autophagy in human HT-29 cells assessed as reduction in p62 protein level at 2.5 uM incubated for 72 hrs by Western blot analysis. It is filed as functional, cell-based. A digest of the protocol: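 HT29 cells (1.5×10^5/mL) exposed to compound or vehicle for 72 h, then lysed. Lysates (0.05 mg/lane) run on 12% SDS-PAGE, transferred to nitrocellulose, blocked with 5% non-fat milk and probed for LC3, p62, beclin-1 and β-actin. Bands quantified relative to β-actin, with LC3-II/LC3-I ratio also calculated; means ± SD from three independent assays.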

The subject of data set [5] is HT-29. The data set can be described thus: Antitumor activity against human HT-29 cells xenografted in nude BALB/c mouse assessed as reduction in tumor volume at 40 mg/kg, ip dosed every day for 21 days. It is filed as functional, organism-based.
The subject of data set [6] is HT-29. As to the kind of experiment: Induction of apoptosis in human HT-29 cells at 2.5 uM incubated for 72 hrs by FITC-AnnexinV/PI staining based flow cytometry relative to control. It counts as functional. In a few lines: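 HT29 cells were cultured 12 h, then exposed to compound (0.4, 1.0, 2.5 µM) or vehicle for 72 h. Harvested cells were stained with Annexin V and PI, and apoptotic cell percentages measured by flow cytometry. Means ± SD come from three separate experiments.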
In general terms: A flow cytometer gives signals particle by particle.

Data set [7] relates to HT-29. As to the kind of experiment: Induction of apoptosis in human HT-29 cells assessed as increase in cleaved caspase-3 protein level at 2.5 uM incubated for 72 hrs by Western blot analysis. It is filed as functional, cell-based. In a few lines:
as §2

In data set [8] the test system is HT-29. The data set can be described thus: Induction of autophagy in human HT-29 cells assessed as increase in LC3-II protein level at 2.5 uM incubated for 72 hrs by Western blot analysis. It counts as functional, cell-based. In a few lines: as §2
The test system of data set [9] is HT-29. The data set can be described thus: Induction of apoptosis in human HT-29 cells assessed as increase in Bax protein level at 2.5 uM incubated for 72 hrs by Western blot analysis. It is filed as functional, cell-based. A digest of the protocol:
as §2

The subject of data set [10] is HT-29. The data set can be described thus: Induction of apoptosis in human HT-29 cells assessed as increase in cleaved PARP protein level at 2.5 uM incubated for 72 hrs by Western blot analysis. It counts as functional, cell-based. In a few lines: as §2
Data set [11] has as its system HT-29. As to the kind of experiment: Antitumor activity against human HT-29 cells xenografted in nude BALB/c mouse assessed as tumor weight level at 40 mg/kg, ip dosed every day for 21 days (reference value: 1.49 +/- 0.27 g). It is filed as functional.
For data set [12], the system named is HT-29. The data set can be described thus: Induction of apoptosis in human HT-29 cells assessed as reduction in Bcl2 protein level at 2.5 uM incubated for 72 hrs by Western blot analysis. It is filed as functional, cell-based. A digest of the protocol: as §2
Data set [13] in a line: Antiproliferative activity against rat 9L-2 cells by MTT assay. It counts as functional, cell-based. In a few lines: as §1
A short description of data set [14]: Dissociation constant, pKa of the compound. It counts as physicochemical.
The test system of data set [15] is HT-29. As to the kind of experiment: Induction of autophagy in human HT-29 cells assessed as increase in Beclin-1 protein level at 10 uM incubated for 72 hrs by Western blot analysis. It counts as functional, cell-based. In a few lines:
(§3)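 HT29 cells (1.5 × 10^5/mL) treated 72 h with compound or vehicle. Lysates loaded at 0.05 mg/lane on 12% SDS-PAGE, transferred to nitrocellulose, blocked in 5% non-fat milk. Probed with antibodies to Bax, Bcl-2, cleaved caspase-3, cleaved PARP, LC3, p62 and beclin-1. Bands quantified relative to β-actin; three independent assays, means ± SD.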

Data set [16] deals with HT-29. As to the kind of experiment: Induction of autophagy in human HT-29 cells assessed as reduction in p62 protein level at 10 uM incubated for 72 hrs by Western blot analysis. It is filed as functional, cell-based. A digest of the protocol: as §3
Data set [17] deals with HT-29. The data set can be described thus: Induction of apoptosis in human HT-29 cells assessed as reduction in Bcl2 protein level at 10 uM incubated for 72 hrs by Western blot analysis. It counts as functional, cell-based. A digest of the protocol: as §3
Data set [18] concerns HT-29. The data set can be described thus: Induction of autophagy in human HT-29 cells assessed as increase in LC3-II protein level at 10 uM incubated for 72 hrs by Western blot analysis. It is filed as functional, cell-based. A digest of the protocol: as §3
For data set [19], the system named is HT-29. As to the kind of experiment: Induction of apoptosis in human HT-29 cells assessed as increase in cleaved caspase-3 protein level at 10 uM incubated for 72 hrs by Western blot analysis. It is filed as functional, cell-based. A digest of the protocol:
as §3

Data set [20] concerns HT-29. As to the kind of experiment: Induction of apoptosis in human HT-29 cells at 10 uM incubated for 72 hrs by FITC-AnnexinV/PI staining based flow cytometry relative to control. It counts as functional. A digest of the protocol: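 HT29 cells cultured 12 h, then exposed to compound or vehicle for 72 h. Harvested cells stained with Annexin V plus a viability dye for 15 min at 37 °C. Percentage of apoptotic cells determined by flow cytometry; means ± SD from three separate experiments, compared with control.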

Data set [21] deals with HT-29. The data set can be described thus: Induction of apoptosis in human HT-29 cells assessed as increase in Bax protein level at 10 uM incubated for 72 hrs by Western blot analysis. It counts as functional, cell-based. A digest of the protocol: as §3
In data set [22] the test system is HT-29. The data set can be described thus: Induction of apoptosis in human HT-29 cells assessed as increase in cleaved PARP protein level at 10 uM incubated for 72 hrs by Western blot analysis. It counts as functional, cell-based. In a few lines: as §3

Active and inactive are the calls of the source. No cut-off for these calls is given here.

The term IC50 denotes the concentration that gives 50% inhibition. Higher therefore signals weaker potency in that assay. The term pKa denotes the negative logarithm of the acid dissociation constant. A higher pKa goes with a group that holds its proton tightly.

`COc1cc(-c2nc(N)cc3c2[nH]c2ccccc23)cc(OC)c1OC`: the IC50 amounted to 17.1 µM in the data set on HepG2 and 13.5 µM in the data set on HT-29 [1].
With `C/C=C/C(=O)OCC1=CCCCC1=O`, the result in the data set on HT-29 [2], in the data set on HT-29 [4], in the data set with HT-29 [5], in the data set with HT-29 [7], with HT-29 [8] and with HT-29 [9] was Active. Moreover, the outcome with HT-29 [10] and with HT-29 [12] was Active. Also, the IC50 turned out to be 5.93 µM in the data set on HepG2, 7.83 µM in data set [3], 4.37 µM in the data set on HT-29 [1] and 7.79 µM in data set [13]. For the same compound, the Activity in the data set with HT-29 [6] worked out at 28.8%; in the data set with HT-29 [11], 0.81 g.
For `COc1cc(-c2nc(N(C(=O)OCC3=CCCCC3=O)C(=O)OCC3=CCCCC3=O)cc3c2[nH]c2ccccc23)cc(OC)c1OC`, the IC50 with HepG2 came to 2.69 µM; in data set [3], 28.1 µM; with HT-29 [1], 1.45 µM; in [13] it was 4.85 µM. This compound had a pKa in [14] of 5.3.
In the case of `COc1ccc2c(c1)[nH]c1c(C)nccc12` [HARMINE], the IC50 with HepG2 was 49.6 µM; in [3] it was more than 50 µM; in the data set on HT-29 [1], 41.8 µM; in [13], 47.8 µM. Further, the result in the data set on HT-29 [15], with HT-29 [16], in the data set on HT-29 [17], in the data set with HT-29 [18], in the data set with HT-29 [19] and in the data set on HT-29 [21] was Active. For the same compound, in the data set with HT-29 [22], the result was Active. This compound also displayed an Activity with HT-29 [20] of 20.9%.
